The source made the active and inactive calls. The calls are words filed in the database; no cut-off is given here.
Assays:
[1] = Cmax in C57BL/6J mouse brain assessed as 4-(2-Amino-8-methyl-5,6,7,8-tetrahydroquinazolin-4-yl)phenol level at 20 mg/kg, po by LC-MS/MS analysis; assay type: ADME, organism-based; design: dose 20 mg/kg, route oral; settings: in vivo
How it was run: (§1)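 Male C57BL/6J mice (6-8 weeks, 20 ± 5 g) fasted overnight (12-16 h) got a single 20 mg/kg oral dose as 2.5 mg/mL suspension in 1% w/v gum acacia; n=5 per time point. Serum and brain (PBS homogenate 1:6 w/v) sampled up to 24 h. Parent and demethylated metabolite quantified by LC-MS/MS after liquid-liquid extraction (C18, MRM, phenacetin internal standard; linear 0.25-200 ng/mL). Two-compartment open model fit.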

[2] = AUClast in C57BL/6J mouse serum assessed as 4-(2-Amino-8-methyl-5,6,7,8-tetrahydroquinazolin-4-yl)phenol level at 20 mg/kg, po by LC-MS/MS analysis; assay type: ADME, organism-based; design: dose 20 mg/kg, time 0 - last, route oral; settings: in vivo
How it was run: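 Male C57BL/6J mice, 6-8 weeks, 20 ± 5 g, fasted overnight (12-16 h), n = 5 per time point. Single 20 mg/kg oral dose given by feeding needle as a 2.5 mg/mL suspension in 1% w/v gum acacia and water. Serum and brain (homogenized 1:6 w/v in PBS) sampled up to 24 h. Liquid-liquid extraction, then LC-MS/MS in positive MRM mode with phenacetin as internal standard. Linear range 0.25-200 ng/mL. Non-compartmental and compartmental analysis.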

[3] = target: T1, Muscarinic acetylcholine receptor M1 (Homo sapiens) (UniProt P11229); test: Agonist activity at M1R (unknown origin) expressed in HEK293 cells harboring luc2P/NFAT-RE plasmid at 10 uM after 6 to 8 hrs by luciferase reporter gene assay; assay type: cell-based
T1 sequence (whole entry): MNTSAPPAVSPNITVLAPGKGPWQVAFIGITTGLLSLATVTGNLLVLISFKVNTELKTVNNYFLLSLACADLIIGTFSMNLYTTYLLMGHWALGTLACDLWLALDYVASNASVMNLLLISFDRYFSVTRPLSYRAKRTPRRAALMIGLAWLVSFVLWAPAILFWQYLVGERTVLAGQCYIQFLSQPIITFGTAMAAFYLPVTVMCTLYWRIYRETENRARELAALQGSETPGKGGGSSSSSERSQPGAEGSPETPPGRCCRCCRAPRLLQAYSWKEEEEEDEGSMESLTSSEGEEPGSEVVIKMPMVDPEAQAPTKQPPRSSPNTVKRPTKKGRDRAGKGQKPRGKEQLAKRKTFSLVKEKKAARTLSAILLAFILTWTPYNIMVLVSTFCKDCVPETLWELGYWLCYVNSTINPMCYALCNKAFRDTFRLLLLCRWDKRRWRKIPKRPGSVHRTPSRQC
How it was run: (§2)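 NFAT-RE luciferase assay in HEK293T cells transiently co-transfected with luc2P/NFAT-RE plasmid and receptor plasmid. Cells plated in DMEM and incubated overnight at 37 °C, 5% CO₂. Compounds and reference ligands applied for 6-8 h. Luciferase read after adding Bright-Glo substrate (1 mg/ml final).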

[4] = target: Histamine H4 receptor (Homo sapiens) (UniProt Q9H3N8); test: Antagonist activity at recombinant human Gi-coupled H4 receptor expressed in HEK293T cells assessed as reduction in histamine-induced inhibition of forskolin-stimulated cAMP accumulation at 10 uM preincubated for 10 to 15 followed by histamine addition for 10 mins and subsequent forskolin-stimulation by Glo-sensor assay; assay type: functional, cell-based
Sequence of Histamine H4 receptor (Homo sapiens) (Q9H3N8 whole entry): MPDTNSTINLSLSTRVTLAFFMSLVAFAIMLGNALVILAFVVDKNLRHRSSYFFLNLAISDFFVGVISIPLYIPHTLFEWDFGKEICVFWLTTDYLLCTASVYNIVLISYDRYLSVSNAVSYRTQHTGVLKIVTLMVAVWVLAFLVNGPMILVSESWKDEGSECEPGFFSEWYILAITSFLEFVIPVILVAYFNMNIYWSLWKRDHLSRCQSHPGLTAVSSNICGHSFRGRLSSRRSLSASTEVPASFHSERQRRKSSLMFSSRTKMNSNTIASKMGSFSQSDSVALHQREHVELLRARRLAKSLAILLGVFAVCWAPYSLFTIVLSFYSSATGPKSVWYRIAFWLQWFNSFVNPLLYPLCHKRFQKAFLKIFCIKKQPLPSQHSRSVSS

[5] = target: Histamine H1 receptor (Homo sapiens) (UniProt P35367); test: Agonist activity at H1R (unknown origin) expressed in HEK293 cells harboring luc2P/NFAT-RE plasmid at 10 uM after 6 to 8 hrs by luciferase reporter gene assay; assay type: cell-based; how it was run: as §2
Sequence of Histamine H1 receptor (Homo sapiens) (P35367 whole entry): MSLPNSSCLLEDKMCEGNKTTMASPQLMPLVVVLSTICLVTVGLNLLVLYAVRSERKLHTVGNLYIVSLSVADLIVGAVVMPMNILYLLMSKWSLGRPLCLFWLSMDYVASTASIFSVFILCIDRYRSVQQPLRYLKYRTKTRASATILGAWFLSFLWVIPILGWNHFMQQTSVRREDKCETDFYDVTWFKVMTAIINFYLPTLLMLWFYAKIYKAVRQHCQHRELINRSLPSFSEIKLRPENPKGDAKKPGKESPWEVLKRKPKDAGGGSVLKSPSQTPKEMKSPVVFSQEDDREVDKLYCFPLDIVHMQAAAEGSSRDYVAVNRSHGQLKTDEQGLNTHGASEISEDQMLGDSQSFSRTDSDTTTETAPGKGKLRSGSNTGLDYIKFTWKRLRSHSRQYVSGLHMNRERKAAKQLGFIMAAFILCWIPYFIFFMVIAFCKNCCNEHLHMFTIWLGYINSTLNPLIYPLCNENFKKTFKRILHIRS

Mus musculus [6] = test: Anti-obesity activity in 16 hrs fasted db/db-induced obese C57BL/6J mouse model assessed as improvement in glucose homeostasis at 20 mg/kg, po treated prior to glucose addition measured after 15 to 120 mins by IPGTT; assay type: functional, organism-based
How it was run: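 Mice fasted 16 h; baseline tail-vein glucose read by glucometer. Glucose given i.p. at 2 g/kg (C57BL/6J) or 1 g/kg (db/db).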

[7] = target: T1, Muscarinic acetylcholine receptor M1 (Homo sapiens); test: Antagonist activity at M1R (unknown origin) expressed in HEK293 cells harboring luc2P/NFAT-RE plasmid at 10 uM after 6 to 8 hrs by luciferase reporter gene assay; assay type: cell-based; how it was run: as §2
Histamine H2 receptor = Histamine H2 receptor (Homo sapiens, UniProt P25021); test: Agonist activity at recombinant human Gs-coupled H2 receptor expressed in HEK293T cells assessed as inhibition of forskolin-stimulated cAMP accumulation at 10 uM preincubated for 10 to 15 followed by forskolin-stimulation by Glo-sensor assay relative to control; assay type: functional, cell-based; design: scale not given: the % may be the effect or the level left
Sequence of Histamine H2 receptor (P25021 whole entry): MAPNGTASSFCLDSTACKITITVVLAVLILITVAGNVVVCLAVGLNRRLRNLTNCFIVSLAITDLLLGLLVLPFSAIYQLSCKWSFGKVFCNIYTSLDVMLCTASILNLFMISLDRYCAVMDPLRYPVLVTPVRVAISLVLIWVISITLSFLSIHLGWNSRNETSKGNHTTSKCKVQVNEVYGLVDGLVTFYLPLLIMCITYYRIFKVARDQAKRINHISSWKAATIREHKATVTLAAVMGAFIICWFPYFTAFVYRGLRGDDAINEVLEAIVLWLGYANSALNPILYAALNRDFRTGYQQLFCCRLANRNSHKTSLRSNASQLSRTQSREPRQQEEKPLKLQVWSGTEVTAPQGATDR
How it was run: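 HEK293T cells were transiently co-transfected with GloSensor-22F cAMP plasmid and human H2R plasmid, then held 15–18 h at 37 °C in 5% CO2. Cells were loaded with sodium luciferin (1 mg/ml) for 90 min. Agonist mode used 10 µM compound, with luminescence read directly after 10–15 min. Screening was in triplicate, scored as ≥50% change versus control.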

[8] = Toxicity in lean C57BL/6J mouse assessed as effect on cumulative food intake at 20 mg/kg, po; assay type: organism-based; settings: in vivo
How it was run: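 Lean male C57BL/6J mice fasted 12 h (8 am-8 pm, water available), singly housed, given 20 mg/kg orally in 5% gum acacia/saline or vehicle. Cumulative food intake measured over 4 h night phase (9 pm-1 am) starting 30 min after dosing.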

[9] = Cmax in C57BL/6J mouse serum at 20 mg/kg, po by LC-MS/MS analysis; assay type: ADME, organism-based; design: dose 20 mg/kg, route oral; how it was run: as §1
[10] = target: D(1B) dopamine receptor (Homo sapiens) (UniProt P21918); test: Agonist activity at Gs-coupled D5 receptor (unknown origin) expressed in HEK293T cells assessed as inhibition of forskolin-stimulated cAMP accumulation preincubated for 10 to 15 followed by forskolin-stimulation by Glo-sensor assay; assay type: functional, cell-based
Sequence of D(1B) dopamine receptor (Homo sapiens) (P21918 whole entry): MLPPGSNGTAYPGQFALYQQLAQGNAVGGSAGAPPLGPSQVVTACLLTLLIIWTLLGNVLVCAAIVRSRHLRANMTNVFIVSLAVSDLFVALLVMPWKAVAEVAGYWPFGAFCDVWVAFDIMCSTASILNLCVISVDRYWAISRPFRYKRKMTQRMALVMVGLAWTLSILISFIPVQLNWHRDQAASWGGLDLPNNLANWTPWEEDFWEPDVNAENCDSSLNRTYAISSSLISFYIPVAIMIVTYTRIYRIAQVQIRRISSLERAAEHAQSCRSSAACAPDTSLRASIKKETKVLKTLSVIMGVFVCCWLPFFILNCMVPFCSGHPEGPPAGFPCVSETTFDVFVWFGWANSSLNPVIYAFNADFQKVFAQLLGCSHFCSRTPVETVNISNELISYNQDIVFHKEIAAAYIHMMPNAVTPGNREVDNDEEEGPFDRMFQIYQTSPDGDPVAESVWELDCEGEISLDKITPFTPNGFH

Mus musculus [11] = test: Anti-obesity activity in 16 hrs fasted db/db-induced obese […] mouse model assessed as reduction in body weight at 20 mg/kg, po measured after 4 weeks; assay type: functional, organism-based
[12] = target: Free fatty acid receptor 1 (Homo sapiens) (UniProt O14842); test: Agonist activity at GPR40 (unknown origin) expressed in HEK293 cells harboring luc2P/NFAT-RE plasmid at 10 uM after 6 to 8 hrs by luciferase reporter gene assay; assay type: cell-based; how it was run: as §2
Sequence of Free fatty acid receptor 1 (Homo sapiens) (O14842 whole entry): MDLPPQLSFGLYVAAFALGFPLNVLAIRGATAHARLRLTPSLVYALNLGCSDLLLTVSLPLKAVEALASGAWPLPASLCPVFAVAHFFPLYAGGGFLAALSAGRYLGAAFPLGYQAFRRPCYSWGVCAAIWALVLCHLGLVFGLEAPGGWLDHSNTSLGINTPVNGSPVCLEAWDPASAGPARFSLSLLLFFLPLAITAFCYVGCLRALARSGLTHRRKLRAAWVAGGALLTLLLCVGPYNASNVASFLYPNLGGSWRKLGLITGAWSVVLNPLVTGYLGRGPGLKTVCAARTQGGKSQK

Mus musculus [13] = test: Anti-obesity activity in high fat diet-induced obese C57BL/6J mouse model assessed as change in blood total cholesterol level at 10 to 20 mg/kg, po measured after 6 weeks; assay type: functional, organism-based
How it was run: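 At the end of treatment (six weeks HFD, four weeks db/db), mice euthanized with avertin 350 mg/kg. Blood taken by cardiac puncture into 3.8% sodium citrate. Plasma separated at 4000 rpm and stored at -80 °C. TG, TC, HDLc and LDLc measured on a bio-analyzer.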

[14] = target: Kappa-type opioid receptor (Homo sapiens) (UniProt P41145); test: Agonist activity at Gi-coupled KOR (unknown origin) expressed in HEK293T cells assessed as inhibition of forskolin-stimulated cAMP accumulation preincubated for 10 to 15 followed by forskolin-stimulation by Glo-sensor assay; assay type: functional, cell-based
Sequence of Kappa-type opioid receptor (Homo sapiens) (P41145 whole entry): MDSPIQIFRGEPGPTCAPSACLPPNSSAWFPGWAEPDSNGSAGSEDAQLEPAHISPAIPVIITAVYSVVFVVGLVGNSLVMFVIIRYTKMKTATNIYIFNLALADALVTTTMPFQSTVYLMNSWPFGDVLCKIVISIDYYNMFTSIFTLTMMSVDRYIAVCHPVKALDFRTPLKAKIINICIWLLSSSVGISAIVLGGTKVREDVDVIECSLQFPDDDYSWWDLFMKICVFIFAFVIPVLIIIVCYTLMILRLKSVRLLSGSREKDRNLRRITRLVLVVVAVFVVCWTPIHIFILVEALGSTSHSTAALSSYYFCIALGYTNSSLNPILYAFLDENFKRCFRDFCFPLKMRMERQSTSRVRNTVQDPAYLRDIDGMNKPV

COc1ccc(-c2nc(N)nc3c2CCCC3C)cc1 (racemic)
Cmax [1]: 101 ng/g | AUClast [2]: 1646.9 ng·h/mL | Activity [3]: inactive | inhibition [4]: inactive | Activity [5]: inactive | Activity (Mus musculus [6]): Active | inhibition [7]: inactive | Activity (Histamine H2 receptor): < 50% | Activity [8]: Non-Toxic | Cmax [9]: 3360 ng/mL | INH [10]: > 10 µM | Activity (Mus musculus [11]): Active | Activity [12]: inactive | Activity (Mus musculus [13]): inactive | inhibition [14]: inactive
